Results reported in ChEMBL document CHEMBL1782018, “Novel 3alpha-methoxyserrat-14-en-21beta-ol (PJ-1) and 3beta-methoxyserrat-14-en-21beta-ol (PJ-2)-curcumin, kojic acid, quercetin, and baicalein conjugates as HIV agents” (Bioorg Med Chem, 2009).
≈ marks a conversion by molar mass, not a printed value.

How the values were obtained:
[1] = tested on: Human immunodeficiency virus 1; experiment: Antiviral activity against HIV1 NL4-3 infected human C8166-CCR5 cells assessed as decrease in virus-induced cytopathicity after 72 hrs by cell associated dehydrogenase activity assay; assay type: functional, organism-based; conditions: Human immunodeficiency virus 1, NL4-3, C8166-CCR5, 72 h
[2] = Cytotoxicity against […] human C8166-CCR5 cells assessed as decrease in cell viability by cell associated dehydrogenase activity assay; assay type: cell-based
Method in brief: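 C8166-CCR5 human CD4+ T cells, grown in RPMI 1640 with 10% FBS and antibiotics, seeded at 3 × 10^4 cells per well with compound across a concentration series. Incubated at 37 °C for 72 h. Viability read by cell-associated dehydrogenase activity (CCK-8). Run in duplicate or triplicate. CC50 is the 50% cytostatic concentration.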

[3] = Selectivity index, ratio of CC50 for human C8166-CCR5 cells to EC50 for HIV1 NL4-3; assay type: toxicity, cell-based; conditions: read-out: Ratio CC50/EC50
Method in brief: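 SI = CC50/EC50. CC50 is from the 72 h CCK-8 viability assay in uninfected C8166-CCR5 cells. EC50 is from supernatant RT activity four days after HIV-1 NL43 infection of the same cells.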

[4] = molecular target: Protease (Human immunodeficiency virus 1, UniProt Q9YQ12); experiment: Inhibition of HIV1 protease activity
Protease, sequence (Q9YQ12 whole entry): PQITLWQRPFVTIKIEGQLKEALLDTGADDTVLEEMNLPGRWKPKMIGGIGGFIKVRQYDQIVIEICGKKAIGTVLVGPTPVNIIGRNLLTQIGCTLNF

[5] = molecular target: Human immunodeficiency virus type 1 reverse transcriptase (Human immunodeficiency virus 1, UniProt Q72547); experiment: Antiviral activity against HIV1 Reverse transcriptase activity
Method in brief: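 C8166-CCR5 human CD4+ T cells (3 × 10^4) in RPMI 1640 with 10% FBS were mixed with compound and infected with HIV-1 NL43 inoculum normalized to 1 × 10^5 cpm RT activity, then held at 37 °C. Four days after infection, supernatant RT activity was read with poly(A) template, oligo(dT) primer and [32P]TTP. Run in duplicate or triplicate. EC50 reported.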

[6] = Selectivity index, ratio of CD50 for human MT4 cells to ID50 for HIV1; assay type: toxicity, cell-based; conditions: read-out: Selectivity Index
[7] = tested on: Human immunodeficiency virus 1; experiment: Antiviral activity against HIV1 3B infected human CCR5 cells assessed as decrease in viral syncytium formation; assay type: functional, organism-based; conditions: Human immunodeficiency virus 1, 3B

Row | Compound | EC50 [1] | IC50 [4] | CC50 [2] | selectivity ratio [3] | also measured
1 | CO[C@@H]1CC[C@]2(C)[C@H](CC[C@@]3(C)CC4=CC[C@@H]5C(C)(C)[C@H](OC(=O)CCC(=O)OCc6cc(=O)c(OC(=O)CCC(=O)O[C@@H]7CC[C@@]8(C)[C@@H]9CC[C@H]%10[C@@](C)(CC[C@@H]%11C(C)(C)[C@H](OC)CC[C@]%11%10C)CC9=CC[C@@H]8C7(C)C)co6)CC[C@@]5(C)[C@@H]4CC[C@@H]32)C1(C)C | 0.12 mg/L (≈ 0.0984 µM) |  | 4.2 mg/L (≈ 3.44 µM) | 35 | 
2 | CO[C@H]1CC[C@]2(C)[C@H](CC[C@@]3(C)CC4=CC[C@@H]5C(C)(C)[C@H](OC(=O)CCC(=O)OCc6cc(=O)c(OC(=O)CCC(=O)O[C@@H]7CC[C@@]8(C)[C@@H]9CC[C@H]%10[C@@](C)(CC[C@@H]%11C(C)(C)[C@@H](OC)CC[C@]%11%10C)CC9=CC[C@@H]8C7(C)C)co6)CC[C@@]5(C)[C@@H]4CC[C@@H]32)C1(C)C | 5.94 mg/L (≈ 4.87 µM) |  | > 100 mg/L | > 5000 | 
3 | CO[C@@H]1CC[C@]2(C)[C@H](CC[C@@]3(C)CC4=CC[C@@H]5C(C)(C)[C@H](OC(=O)CCC(=O)Oc6cc(-c7oc8cc(O)cc(O)c8c(=O)c7O)ccc6O)CC[C@@]5(C)[C@@H]4CC[C@@H]32)C1(C)C | 26.6 mg/L (≈ 31.6 µM) |  | > 100 mg/L | 4.8 | 
4 | CC1(C)[C@H](O)CC[C@]2(C)C3=CC[C@@]4(C)[C@@H]5C[C@](C)(COC(=O)c6ccccc6)CC[C@]5(C)CC[C@]4(C)C3=CC[C@@H]12 |  |  |  |  | IC50 [5]: 4.04 µM
5 | C=C(CC[C@@H](C)[C@H]1CC[C@@]2(C)[C@@H]3CC[C@H]4C(C)(C)[C@@H](OC(=O)/C=C/c5ccc(O)c(OC)c5)CC[C@@]45C[C@@]35CC[C@]12C)C(C)C |  |  |  |  | IC50 [5]: 3.08 µM
6 | C=C(C)[C@@H]1CC[C@]2(COC(C)=O)CC[C@]3(C)[C@H](CC[C@@H]4[C@@]5(C)CC[C@H](OC(C)=O)C(C)(C)[C@@H]5CC[C@]43C)[C@@H]12 [BETULIN DIACETATE] |  |  |  |  | IC50 [5]: 2.66 µM
7 | C=C(C)[C@@H]1CC[C@]2(C(=O)O)CC[C@]3(C)[C@H](CC[C@@H]4[C@@]5(C)CC[C@H](O)C(C)(C)[C@@H]5CC[C@]43C)[C@@H]12 [BETULINIC ACID GLUTARYL HEMI ESTER] |  | 4 µM |  |  | 
8 | CC1(C)[C@@H](O)CC[C@]2(C)[C@H]3C(=O)C=C4[C@@H]5C[C@@](C)(C(=O)O)CC[C@]5(C)CC[C@@]4(C)[C@]3(C)CC[C@@H]12 [ENOXOLONE] |  |  |  |  | selectivity ratio [6]: 9.6
9 | COc1cc(/C=C/C(=O)O[C@H]2CC[C@]34C[C@]35CC[C@]3(C)[C@@H]([C@H](C)CCC=C(C)C)CC[C@@]3(C)[C@@H]5CC[C@H]4C2(C)C)ccc1O [GAMMA ORYZANOL] |  |  |  |  | IC50 [5]: 3.65 µM
10 | C=C(C)[C@@H]1CC[C@]2(C)CC[C@]3(C)[C@H](CC[C@@H]4[C@@]5(C)CCC(=O)C(C)(C)[C@@H]5CC[C@]43C)[C@@H]12 [LUPENONE] |  |  |  |  | IC50 [5]: 4.94 µM
11 | CC1=C[C@@H]([C@H](O)[C@H](C)[C@@H]2C[C@@H](O)[C@@]3(O)[C@@H]4CC[C@@H]5C(C)(C)O[C@@H]6CC(=O)O[C@@]56C[C@]4(O)CC[C@@]23C)OC1=O [MICRANDILACTONE C] |  |  | > 200 mg/L |  | EC50 [7]: 7710 mg/L (≈ 14400 µM)
12 | Cc1cn([C@H]2C[C@H](N=[N+]=[N-])[C@@H](CO)O2)c(=O)[nH]c1=O [ZIDOVUDINE] | 0.02 mg/L (≈ 0.0748 µM) |  | > 100 mg/L | > 5000 | 

Now from value to compound, other results behind:

Row | EC50 [1] | IC50 [4] | Compound | CC50 [2] | selectivity ratio [3] | also measured
13 | > 100 mg/L |  | CO[C@@H]1CC[C@]2(C)[C@H](CC[C@@]3(C)CC4=CC[C@@H]5C(C)(C)[C@H](O)CC[C@@]5(C)[C@@H]4CC[C@@H]32)C1(C)C | > 100 mg/L |  | 
14 | > 100 mg/L |  | CO[C@H]1CC[C@]2(C)[C@H](CC[C@@]3(C)CC4=CC[C@@H]5C(C)(C)[C@H](O)CC[C@@]5(C)[C@@H]4CC[C@@H]32)C1(C)C | > 100 mg/L |  | 
15 | 4.13 mg/L (≈ 6.07 µM) |  | CO[C@@H]1CC[C@]2(C)[C@H](CC[C@@]3(C)CC4=CC[C@@H]5C(C)(C)[C@H](OC(=O)CCC(=O)Oc6coc(CO)cc6=O)CC[C@@]5(C)[C@@H]4CC[C@@H]32)C1(C)C | 22.2 mg/L (≈ 32.6 µM) | 5.4 | 
16 | 6.75 mg/L (≈ 9.91 µM) |  | CO[C@H]1CC[C@]2(C)[C@H](CC[C@@]3(C)CC4=CC[C@@H]5C(C)(C)[C@H](OC(=O)CCC(=O)Oc6coc(CO)cc6=O)CC[C@@]5(C)[C@@H]4CC[C@@H]32)C1(C)C | > 100 mg/L | 86.8 | 
17 | 23.2 mg/L (≈ 27.6 µM) |  | CO[C@H]1CC[C@]2(C)[C@H](CC[C@@]3(C)CC4=CC[C@@H]5C(C)(C)[C@H](OC(=O)CCC(=O)Oc6cc(-c7oc8cc(O)cc(O)c8c(=O)c7O)ccc6O)CC[C@@]5(C)[C@@H]4CC[C@@H]32)C1(C)C | > 100 mg/L | > 5000 | 
18 | 21.4 mg/L (≈ 26.5 µM) |  | CO[C@@H]1CC[C@]2(C)[C@H](CC[C@@]3(C)CC4=CC[C@@H]5C(C)(C)[C@H](OC(=O)CCC(=O)Oc6c(O)cc7oc(-c8ccccc8)cc(=O)c7c6O)CC[C@@]5(C)[C@@H]4CC[C@@H]32)C1(C)C | > 100 mg/L | 4.9 | 
19 | 55.4 mg/L (≈ 68.4 µM) |  | CO[C@H]1CC[C@]2(C)[C@H](CC[C@@]3(C)CC4=CC[C@@H]5C(C)(C)[C@H](OC(=O)CCC(=O)Oc6c(O)cc7oc(-c8ccccc8)cc(=O)c7c6O)CC[C@@]5(C)[C@@H]4CC[C@@H]32)C1(C)C | > 100 mg/L | 2.3 | 
20 |  | 1.7 µM | CC1(C)CC[C@]2(C(=O)NCCCCCC(=O)O)CC[C@]3(C)C(=CC[C@@H]4[C@@]5(C)CC[C@H](O)C(C)(C)[C@@H]5CC[C@]43C)[C@@H]2C1 |  |  | 
21 |  | 1.7 µM | CC1(C)CC[C@]2(C(=O)NCCCCCC(=O)O)CC[C@]3(C)C(=CC[C@@H]4[C@@]5(C)CC[C@H](OC(=O)CCCCC(=O)O)C(C)(C)[C@@H]5CC[C@]43C)[C@@H]2C1 |  |  | 
22 |  | 4 µM | CC1(C)CC[C@]2(C(=O)O)CC[C@]3(C)C(=CC[C@@H]4[C@@]5(C)CC[C@H](O)C(C)(C)[C@@H]5CC[C@]43C)[C@@H]2C1 [OLEANOLIC ACID GLUTARYL HEMI ESTER] |  |  | 
23 |  | 8 µM | CC1(C)CC[C@]2(C(=O)O)CC[C@]3(C)C(=CC[C@@H]4[C@@]5(C)CC[C@H](O)C(C)(C)[C@@H]5CC[C@]43C)[C@@H]2C1 [OLEANOLIC_ACID] |  |  | 
24 |  | 4 µM | C[C@H]1[C@H](C)CC[C@]2(C(=O)O)CC[C@]3(C)C(=CC[C@@H]4[C@@]5(C)CC[C@H](O)C(C)(C)[C@@H]5CC[C@]43C)[C@H]12 [URSOLIC ACID GLUTARYL HEMI ESTER] |  |  | 
25 |  | 6 µM | C[C@H]1[C@H](C)CC[C@]2(C(=O)O)CC[C@]3(C)C(=CC[C@@H]4[C@@]5(C)CC[C@H](O)C(C)(C)[C@@H]5CC[C@]43C)[C@H]12 [URSOLIC ACID HYDROGEN MALONATE] |  |  | 
26 |  | 8 µM | C[C@H]1[C@H](C)CC[C@]2(C(=O)O)CC[C@]3(C)C(=CC[C@@H]4[C@@]5(C)CC[C@H](O)C(C)(C)[C@@H]5CC[C@]43C)[C@H]12 [URSOLIC ACID] |  |  | 
